Reference: ChEMBL document CHEMBL1149671, “Enantiopure five-membered cyclicdiamine derivatives as potent and selective inhibitors of factor Xa. Improving in vitro metabolic stability via core modifications” (Bioorg Med Chem Lett, 2007)
pIC50, pKi: −log10 of the molar value.

Assays:
Coagulation factor X = Coagulation factor X (Homo sapiens, UniProt P00742); assay: Inhibition of human factor 10a
[1] = Cytotoxicity against HEK cells; assay type: cell-based; settings: Homo sapiens, HEK293
Liver microsomes = assay: Metabolic stability in human liver microsomes assessed as microsomal intrinsic clearance rate; assay type: ADME, Microsome
Outline: (§1)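 Human liver microsomes, 10-min incubation. Metabolic stability given as % compound remaining. Microsomal intrinsic clearance rate (nmol/min/mg) is based on the % remaining after 10 min.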

Prothrombin = Prothrombin (Homo sapiens, UniProt P00734); assay: Inhibition of human thrombin
[2] = biological target: Vitamin K-dependent protein C (Homo sapiens, UniProt P04070); assay: Inhibition of human activated protein C
Vitamin K-dependent protein C, sequence (P04070 43-197 limits assumed): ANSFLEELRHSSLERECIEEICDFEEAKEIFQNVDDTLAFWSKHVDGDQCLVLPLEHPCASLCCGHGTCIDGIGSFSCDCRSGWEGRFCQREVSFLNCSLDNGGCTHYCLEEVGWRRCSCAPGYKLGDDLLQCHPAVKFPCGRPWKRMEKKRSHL
Vitamin K-dependent protein C, sequence (P04070 212-461 limits assumed): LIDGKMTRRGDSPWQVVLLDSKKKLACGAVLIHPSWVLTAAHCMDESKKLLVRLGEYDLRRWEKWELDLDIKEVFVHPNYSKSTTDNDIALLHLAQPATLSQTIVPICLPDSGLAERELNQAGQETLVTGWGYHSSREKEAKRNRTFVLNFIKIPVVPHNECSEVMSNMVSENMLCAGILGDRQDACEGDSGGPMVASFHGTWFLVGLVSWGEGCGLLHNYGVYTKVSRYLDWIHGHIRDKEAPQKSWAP

[3] = Permeability across Caco-2 cells; assay type: ADME, cell-based; settings: human, read-out: permeability
[4] = Inhibition of human chymotrypsin
[5] = Volume of distribution at steady state in dog at 0.5 mg/kg, iv; assay type: ADME, organism-based, Canis lupus familiaris; parameters: dose 0.5 mg/kg, route intravenous; settings: in vivo, read-out: Vdss
Outline: (§2)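 Dogs. Intravenous dose 0.5 mg/kg, used for clearance (L/kg/h), steady-state volume of distribution (L/kg) and iv half-life.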

[6] = biological target: Urokinase-type plasminogen activator (Homo sapiens, UniProt P00749); assay: Inhibition of human urokinase
Trypsin = Trypsin (Homo sapiens, UniProt P07477+P07478+P35030); assay: Inhibition of human trypsin; assay type: protein assay
[7] = biological target: Tissue-type plasminogen activator (Homo sapiens, UniProt P00750); assay: Inhibition of human tissue plasminogen activator
Tissue-type plasminogen activator, sequence (P00750 whole entry): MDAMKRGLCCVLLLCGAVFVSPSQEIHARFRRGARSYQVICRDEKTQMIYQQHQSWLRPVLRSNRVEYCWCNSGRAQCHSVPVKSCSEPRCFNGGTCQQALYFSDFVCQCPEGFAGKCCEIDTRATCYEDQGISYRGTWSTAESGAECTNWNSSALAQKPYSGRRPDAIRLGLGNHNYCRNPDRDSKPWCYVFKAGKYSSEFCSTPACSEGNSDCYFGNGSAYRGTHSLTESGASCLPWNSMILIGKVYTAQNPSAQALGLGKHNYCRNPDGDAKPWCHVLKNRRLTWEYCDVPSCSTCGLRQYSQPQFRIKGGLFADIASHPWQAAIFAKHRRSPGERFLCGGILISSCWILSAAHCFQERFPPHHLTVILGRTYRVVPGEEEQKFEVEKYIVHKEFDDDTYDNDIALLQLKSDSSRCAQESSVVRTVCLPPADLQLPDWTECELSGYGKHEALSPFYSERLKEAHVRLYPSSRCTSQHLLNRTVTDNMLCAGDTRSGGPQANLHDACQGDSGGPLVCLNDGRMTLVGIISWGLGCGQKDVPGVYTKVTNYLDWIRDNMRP

Plasma kallikrein = Plasma kallikrein (Homo sapiens, UniProt P03952); assay: Inhibition of human plasma kallikrein; assay type: cell-free
Plasma kallikrein, sequence (P03952 20-390 limits assumed): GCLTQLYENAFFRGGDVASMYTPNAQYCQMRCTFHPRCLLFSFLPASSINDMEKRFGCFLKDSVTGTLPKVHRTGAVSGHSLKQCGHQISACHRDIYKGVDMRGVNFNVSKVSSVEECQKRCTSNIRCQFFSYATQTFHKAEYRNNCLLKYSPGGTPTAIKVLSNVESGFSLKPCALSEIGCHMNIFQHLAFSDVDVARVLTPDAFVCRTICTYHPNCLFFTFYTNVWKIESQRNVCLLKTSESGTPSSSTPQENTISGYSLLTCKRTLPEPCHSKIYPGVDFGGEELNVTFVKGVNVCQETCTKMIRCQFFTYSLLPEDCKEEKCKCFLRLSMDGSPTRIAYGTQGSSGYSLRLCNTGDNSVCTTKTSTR
Plasma kallikrein, sequence (P03952 391-638 limits assumed): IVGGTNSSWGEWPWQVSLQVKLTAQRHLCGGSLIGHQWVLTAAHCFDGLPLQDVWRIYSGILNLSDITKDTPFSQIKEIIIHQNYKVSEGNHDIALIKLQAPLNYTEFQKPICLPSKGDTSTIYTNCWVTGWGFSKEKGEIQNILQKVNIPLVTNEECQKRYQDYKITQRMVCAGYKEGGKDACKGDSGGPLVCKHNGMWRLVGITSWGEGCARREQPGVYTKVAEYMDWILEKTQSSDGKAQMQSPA

Plasminogen = Plasminogen (Homo sapiens, UniProt P00747); assay: Inhibition of human Plasmin
Plasminogen, sequence (P00747 97-580 limits assumed): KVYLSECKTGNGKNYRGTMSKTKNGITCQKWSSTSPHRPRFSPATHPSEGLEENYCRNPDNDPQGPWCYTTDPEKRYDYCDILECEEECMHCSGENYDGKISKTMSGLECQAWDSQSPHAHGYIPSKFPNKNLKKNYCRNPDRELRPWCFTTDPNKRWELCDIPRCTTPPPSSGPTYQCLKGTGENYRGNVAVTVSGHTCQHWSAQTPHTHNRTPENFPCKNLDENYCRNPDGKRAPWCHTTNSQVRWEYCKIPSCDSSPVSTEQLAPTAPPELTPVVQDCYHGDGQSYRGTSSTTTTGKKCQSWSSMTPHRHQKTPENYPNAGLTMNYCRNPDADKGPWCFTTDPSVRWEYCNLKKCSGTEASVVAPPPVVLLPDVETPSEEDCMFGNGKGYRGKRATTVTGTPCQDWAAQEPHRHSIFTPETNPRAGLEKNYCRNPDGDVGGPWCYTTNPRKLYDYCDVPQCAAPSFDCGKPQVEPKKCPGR
Plasminogen, sequence (P00747 581-810 limits assumed): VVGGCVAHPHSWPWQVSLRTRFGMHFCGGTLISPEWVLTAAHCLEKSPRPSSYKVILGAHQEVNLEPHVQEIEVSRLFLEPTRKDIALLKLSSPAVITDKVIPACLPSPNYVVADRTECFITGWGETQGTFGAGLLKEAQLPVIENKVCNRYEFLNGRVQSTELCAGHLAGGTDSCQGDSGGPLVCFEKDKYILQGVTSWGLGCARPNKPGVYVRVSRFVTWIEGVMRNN

[8] = Clearance in dog at 0.5 mg/kg, iv; assay type: ADME, organism-based, Canis lupus familiaris; parameters: dose 0.5 mg/kg, route intravenous; settings: in vivo; outline: as §2
[9] = Half life in dog at 0.2 mg/kg, po; assay type: ADME, organism-based, Canis lupus familiaris; parameters: dose 0.2 mg/kg, route oral; settings: in vivo
Coagulation factor VII = biological target: T1, Coagulation factor VII (Homo sapiens, UniProt P08709); assay: Inhibition of human factor 7a
T1 sequence (P08709 whole entry): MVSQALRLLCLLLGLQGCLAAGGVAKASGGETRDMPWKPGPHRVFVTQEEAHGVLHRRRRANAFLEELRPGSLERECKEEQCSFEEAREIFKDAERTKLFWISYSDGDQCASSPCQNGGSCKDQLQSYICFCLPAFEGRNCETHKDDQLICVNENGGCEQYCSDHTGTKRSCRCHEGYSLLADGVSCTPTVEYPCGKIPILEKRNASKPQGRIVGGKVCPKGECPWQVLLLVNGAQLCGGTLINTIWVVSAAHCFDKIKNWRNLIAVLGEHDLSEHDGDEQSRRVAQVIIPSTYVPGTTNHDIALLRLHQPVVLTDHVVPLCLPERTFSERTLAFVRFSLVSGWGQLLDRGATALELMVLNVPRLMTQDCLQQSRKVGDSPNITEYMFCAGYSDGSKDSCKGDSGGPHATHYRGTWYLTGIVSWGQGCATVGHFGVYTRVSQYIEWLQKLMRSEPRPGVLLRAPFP

[10] = Bioavailability in dog at 0.2 mg/kg, po; assay type: ADME, organism-based, Canis lupus familiaris; settings: in vivo; outline: as §2
[11] = Half life in dog at 0.5 mg/kg, iv; assay type: ADME, organism-based, Canis lupus familiaris; parameters: dose 0.5 mg/kg, route intravenous; settings: in vivo; outline: as §2
Coagulation factor XI = Coagulation factor XI (Homo sapiens, UniProt P03951); assay: Inhibition of human factor 11a
Coagulation factor XI, sequence (P03951 19-387 limits assumed): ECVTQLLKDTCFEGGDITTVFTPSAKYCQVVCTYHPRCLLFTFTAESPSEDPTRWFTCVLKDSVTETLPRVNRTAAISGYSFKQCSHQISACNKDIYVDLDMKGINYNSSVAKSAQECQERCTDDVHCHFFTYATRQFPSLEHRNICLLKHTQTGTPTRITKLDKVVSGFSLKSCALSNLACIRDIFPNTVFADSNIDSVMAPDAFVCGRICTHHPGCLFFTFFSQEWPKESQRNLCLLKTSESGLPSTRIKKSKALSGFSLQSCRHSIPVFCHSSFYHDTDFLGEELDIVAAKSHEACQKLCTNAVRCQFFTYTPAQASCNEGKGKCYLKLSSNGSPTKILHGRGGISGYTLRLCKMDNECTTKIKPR
Coagulation factor XI, sequence (P03951 388-625 limits assumed): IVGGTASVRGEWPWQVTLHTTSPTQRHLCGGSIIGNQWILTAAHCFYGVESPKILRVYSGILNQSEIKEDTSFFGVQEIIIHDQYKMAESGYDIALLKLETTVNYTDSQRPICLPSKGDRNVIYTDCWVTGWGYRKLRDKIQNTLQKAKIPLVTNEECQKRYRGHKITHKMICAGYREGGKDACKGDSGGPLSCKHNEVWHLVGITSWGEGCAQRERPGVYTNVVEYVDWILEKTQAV

[12] = Metabolic stability in human liver microsomes after 10 mins; assay type: ADME, Microsome; settings: read-out: Stability; outline: as §1

Coagulation factor X, sequence (P00742 41-179 limits assumed): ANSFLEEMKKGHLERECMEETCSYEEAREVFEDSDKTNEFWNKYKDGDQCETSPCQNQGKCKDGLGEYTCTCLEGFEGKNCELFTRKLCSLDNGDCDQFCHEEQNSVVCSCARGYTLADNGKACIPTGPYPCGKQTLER
Coagulation factor X, sequence (P00742 235-488 limits assumed): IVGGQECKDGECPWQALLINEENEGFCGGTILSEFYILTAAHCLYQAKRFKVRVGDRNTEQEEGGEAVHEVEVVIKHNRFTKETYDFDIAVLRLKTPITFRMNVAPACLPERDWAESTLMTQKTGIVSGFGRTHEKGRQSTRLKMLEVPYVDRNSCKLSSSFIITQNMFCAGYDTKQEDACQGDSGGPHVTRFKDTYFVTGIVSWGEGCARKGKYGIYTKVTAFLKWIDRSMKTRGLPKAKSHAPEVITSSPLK

CC(=O)N1C[C@H](NC(=O)c2ccc(-n3ccccc3=O)cc2)[C@H](NC(=O)c2ccc3c(Cl)c[nH]c3c2)C1
pKi (Coagulation factor X): 8.41

CCOC(=O)N1C[C@H](NC(=O)c2ccc(-n3ccccc3=O)cc2)[C@H](NC(=O)c2ccc3c(Cl)c[nH]c3c2)C1
pKi (Coagulation factor X): 8.55

CCC(=O)N1C[C@H](NC(=O)c2ccc(-n3ccccc3=O)cc2)[C@H](NC(=O)c2ccc(Cl)s2)C1
pKi (Coagulation factor X): 8.70 | pIC50 [1]: < 4.00

CC(C)(C)C(=O)N1C[C@H](NC(=O)c2ccc(-n3ccccc3=O)cc2)[C@H](NC(=O)c2ccc(Cl)s2)C1
pKi (Coagulation factor X): 8.77 | pIC50 [1]: < 4.00

CC(C)C(=O)N1C[C@H](NC(=O)c2ccc(-n3ccccc3=O)cc2)[C@H](NC(=O)c2ccc(Cl)s2)C1
pKi (Coagulation factor X): 8.89 | pIC50 [1]: < 4.00 | CL (Liver microsomes): 0 nmol/mg/min

O=C(N[C@H]1CN(C(=O)OCC2c3ccccc3-c3ccccc32)C[C@H]1NC(=O)c1ccc(Cl)s1)c1ccc(-n2ccccc2=O)cc1
pKi (Coagulation factor X): 8.35

O=C(N[C@H]1CN(C(=O)OCC2c3ccccc3-c3ccccc32)C[C@H]1NC(=O)c1ccc2c(Cl)c[nH]c2c1)c1ccc(-n2ccccc2=O)cc1
pKi (Coagulation factor X): 6.79 | pIC50 [1]: < 4.00

CCS(=O)(=O)N1C[C@H](NC(=O)c2ccc(-n3ccccc3=O)cc2)[C@H](NC(=O)c2ccc(Cl)s2)C1
pKi (Prothrombin): 5.40 | pKi [2]: < 4.68 | pKi (Coagulation factor X): 9.19 | Papp [3]: < 15 nm/s | pKi [4]: < 4.70 | Vd [5]: 1.1 L/kg | pKi [6]: < 4.85 | Ki (Trypsin): > 5 µM | pKi [7]: < 4.68 | pKi (Plasma kallikrein): < 4.97 | pKi (Plasminogen): < 4.66 | clearance [8]: 1.5 L/h/kg | half-life [9]: 78 min | pKi (Coagulation factor VII): < 4.96 | pIC50 [1]: < 4.00 | CL (Liver microsomes): 0 nmol/mg/min | bioavailability [10]: 16% | half-life [11]: 42 min | pKi (Coagulation factor XI): 5.18

CNC(=O)N1C[C@H](NC(=O)c2ccc(-n3ccccc3=O)cc2)[C@H](NC(=O)c2ccc(Cl)s2)C1
pKi (Coagulation factor X): 8.96 | pIC50 [1]: < 4.00 | CL (Liver microsomes): 0 nmol/mg/min

COC(=O)N1C[C@H](NC(=O)c2ccc(-n3ccccc3=O)cc2)[C@H](NC(=O)c2ccc(Cl)s2)C1
pKi (Coagulation factor X): 9.13 | pIC50 [1]: < 4.00 | CL (Liver microsomes): 0 nmol/mg/min

CC(=O)N1C[C@H](NC(=O)c2ccc(-n3ccccc3=O)cc2)[C@H](NC(=O)c2ccc(Cl)s2)C1
pKi (Prothrombin): 5.26 | pKi [2]: < 4.68 | pKi (Coagulation factor X): 9.24 | Papp [3]: < 15 nm/s | pKi [4]: < 4.70 | Vd [5]: 2.4 L/kg | pKi [6]: < 4.85 | Ki (Trypsin): > 5 µM | pKi [7]: < 4.68 | pKi (Plasma kallikrein): < 5.22 | pKi (Plasminogen): < 4.66 | clearance [8]: 1.8 L/h/kg | half-life [9]: 48 min | pKi (Coagulation factor VII): < 4.96 | pIC50 [1]: < 4.00 | CL (Liver microsomes): 0 nmol/mg/min | bioavailability [10]: 5% | half-life [11]: 48 min | pKi (Coagulation factor XI): 4.99

O=C(N[C@H]1Cc2ccccc2[C@H]1NC(=O)c1ccc2c(Cl)c[nH]c2c1)c1ccc(-n2ccccc2=O)cc1
pKi (Coagulation factor X): 9.08

COC(=O)C1C[C@H](NC(=O)c2ccc(-n3ccccc3=O)cc2)[C@H](NC(=O)c2ccc(Cl)s2)C1 (stereo partly drawn)
pKi (Coagulation factor X): 9.41

O=C(N[C@H]1Cc2ccccc2[C@H]1NC(=O)c1ccc(-n2ccccc2=O)cc1)c1ccc2c(Cl)c[nH]c2c1
pKi (Coagulation factor X): 8.10

O=C(N[C@H]1c2ccccc2C[C@H]1NC(=O)c1ccc(Cl)s1)c1ccc(-n2ccccc2=O)cc1
pKi (Coagulation factor X): 9.57 | remaining at 10 min [12]: 32%

O=C(N[C@H]1C[C@H](C(=O)O)C[C@H]1NC(=O)c1ccc(Cl)s1)c1ccc(-n2ccccc2=O)cc1
pKi (Prothrombin): < 4.92 | pKi [2]: < 4.68 | pKi (Coagulation factor X): 8.72 | pKi [4]: < 4.70 | pKi [6]: < 4.85 | Ki (Trypsin): > 5 µM | pKi [7]: < 4.68 | pKi (Plasma kallikrein): < 5.22 | pKi (Plasminogen): < 4.66 | pKi (Coagulation factor VII): < 4.96 | pKi (Coagulation factor XI): < 4.96

O=C(N[C@H]1C[C@H](C(=O)NC2CC2)C[C@H]1NC(=O)c1ccc(Cl)s1)c1ccc(-n2ccccc2=O)cc1
pKi (Coagulation factor X): 8.80

COC(=O)C1C[C@H](NC(=O)c2ccc(-n3ccccc3=O)cc2)[C@H](NC(=O)c2ccc3c(Cl)c[nH]c3c2)C1 (stereo partly drawn)
pKi (Coagulation factor X): 8.52

O=C(N[C@H]1CN(C(=O)N2CCCC2)C[C@H]1NC(=O)c1ccc(Cl)s1)c1ccc(-n2ccccc2=O)cc1
pKi (Coagulation factor X): 8.77 | pIC50 [1]: < 4.00

COCCNC(=O)[C@H]1C[C@H](NC(=O)c2ccc(-n3ccccc3=O)cc2)[C@H](NC(=O)c2ccc(Cl)s2)C1
pKi (Coagulation factor X): 8.54

O=C(N[C@H]1C[C@H](C(=O)N2CCOCC2)C[C@H]1NC(=O)c1ccc(Cl)s1)c1ccc(-n2ccccc2=O)cc1
pKi (Coagulation factor X): 8.80
